Consider one compound from ChEMBL document CHEMBL4665666, “Discovery and characterization of trypanocidal cysteine protease inhibitors from the 'malaria box'” (Eur J Med Chem, 2019).

In general, inhibition refers to the change of the read-out against control, counted positive when it falls. The term IC50 denotes the point on the concentration scale where inhibition reaches its midpoint.

Assay [1] has as its target Rhodesain (Trypanosoma brucei rhodesiense) (UniProt Q95PM0). The experiment in a line: Inhibition of recombinant Trypanosoma brucei rhodesain expressed in Pichia pastoris at 5 uM using Z-FR-AMC as substrate preincubated for 10 mins followed by substrate addition and measured at 12 sec interval for 5 mins by fluorimetric analysis relative to control. To be noted: time 15.0 min. The gist of the method: (§1)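 Recombinant rhodesain or cruzain (1 nM) in 0.1 M sodium acetate pH 5.5, 0.01% Triton X-100, 1 mM β-mercaptoethanol. Compound at a single concentration, either without or after 10 min enzyme pre-incubation. Inhibition is relative to DMSO, with E-64 as positive control. Done in duplicate (primary screen) or triplicate.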

Assay [2] addresses Cruzipain (Trypanosoma cruzi) (UniProt P25779). The experiment in a line: Inhibition of recombinant Trypanosoma cruzi cruzain at 2.5 uM using Z-FR-AMC as substrate preincubated for 10 mins followed by substrate addition and measured at 12 sec interval for 5 mins by fluorimetric analysis relative to control. The following applies: time 15.0 min. The gist of the method:
(§2)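 Recombinant rhodesain or cruzain (1 nM) in 0.1 M sodium acetate pH 5.5, 0.01% Triton X-100, 1 mM β-mercaptoethanol. Compound at a single concentration, either without or after 10 min enzyme pre-incubation. Z-FR-AMC 2.5 µM, read at 340/440 nm every 12 s for 5 min. Inhibition is relative to DMSO, with E-64 as positive control. Done in duplicate (primary screen) or triplicate.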

The target is the same in assay [3]. The experiment in a line: Inhibition of recombinant Trypanosoma cruzi cruzain at 5 uM using Z-FR-AMC as substrate preincubated for 10 mins followed by substrate addition and measured at 12 sec interval for 5 mins by fluorimetric analysis relative to control. The following applies: time 15.0 min. The gist of the method: as §1
A further assay concerns Trypanosoma cruzi. The assay can be described thus: Trypanocidal activity against Trypanosoma cruzi Tulahuen C4 assessed as reduction in parasite viability. It counts as functional, organism-based.
For assay [4], the target named is Cruzipain (Trypanosoma cruzi) (UniProt P25779). The assay can be described thus: Inhibition of recombinant Trypanosoma cruzi cruzain at 5 uM using Z-FR-AMC as substrate and measured at 12 sec interval for 5 mins without preincubation by fluorimetric analysis relative to control. The method, boiled down: as §1
Cruzipain (Trypanosoma cruzi), sequence (P25779 123-467 limits assumed): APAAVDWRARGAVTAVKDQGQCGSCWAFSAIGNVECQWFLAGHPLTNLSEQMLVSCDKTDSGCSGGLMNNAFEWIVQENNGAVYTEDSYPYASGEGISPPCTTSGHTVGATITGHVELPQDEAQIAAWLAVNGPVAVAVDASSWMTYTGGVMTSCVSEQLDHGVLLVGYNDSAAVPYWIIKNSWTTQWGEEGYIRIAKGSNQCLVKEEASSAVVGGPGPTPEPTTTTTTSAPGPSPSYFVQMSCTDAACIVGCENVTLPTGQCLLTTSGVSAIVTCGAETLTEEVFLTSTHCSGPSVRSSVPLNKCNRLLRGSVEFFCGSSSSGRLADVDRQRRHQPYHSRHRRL
Assay [5] has as its target Rhodesain (Trypanosoma brucei rhodesiense) (UniProt Q95PM0). The experiment in a line: Inhibition of recombinant Trypanosoma brucei rhodesain expressed in Pichia pastoris at 2.5 uM using Z-FR-AMC as substrate preincubated for 10 mins followed by substrate addition and measured at 12 sec interval for 5 mins by fluorimetric analysis relative to control. To be noted: time 15.0 min. The method, boiled down: (§3)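 Run with no pre-incubation or with 10 min enzyme-compound pre-incubation. Fluorescence read at 340/440 nm. Concentration was set by solubility under assay conditions. Inhibition is against DMSO, with E-64 as positive control; triplicate.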

Assay [6] has the same target. The experiment in a line: Inhibition of recombinant Trypanosoma brucei rhodesain expressed in Pichia pastoris at 2.5 uM using Z-FR-AMC as substrate and measured at 12 sec interval for 5 mins without preincubation by fluorimetric analysis relative to control. The method, boiled down: as §3
The subject of assay [7] is Trypanosoma brucei brucei. The experiment in a line: Trypanocidal activity against Trypanosoma brucei brucei Squib 427 assessed as reduction in parasite viability. Type of assay: functional, organism-based.
Assay [8] deals with Cruzipain (Trypanosoma cruzi) (UniProt P25779). The experiment in a line: Inhibition of recombinant Trypanosoma cruzi cruzain at 2.5 uM using Z-FR-AMC as substrate and measured at 12 sec interval for 5 mins without preincubation by fluorimetric analysis relative to control. The gist of the method: as §2
The target of assay [9] is Rhodesain (Trypanosoma brucei rhodesiense) (UniProt Q95PM0). The experiment in a line: Inhibition of recombinant Trypanosoma brucei rhodesain expressed in Pichia pastoris at 5 uM using Z-FR-AMC as substrate and measured at 12 sec interval for 5 mins without preincubation by fluorimetric analysis relative to control. The method, boiled down:
as §1

The test system of assay [10] is Trypanosoma brucei rhodesiense. The experiment in a line: Trypanocidal activity against Trypanosoma brucei rhodesiense STI B900 assessed as reduction in parasite viability. Type of assay: functional, organism-based.

Rhodesain (Trypanosoma brucei rhodesiense), sequence (Q95PM0 1-450): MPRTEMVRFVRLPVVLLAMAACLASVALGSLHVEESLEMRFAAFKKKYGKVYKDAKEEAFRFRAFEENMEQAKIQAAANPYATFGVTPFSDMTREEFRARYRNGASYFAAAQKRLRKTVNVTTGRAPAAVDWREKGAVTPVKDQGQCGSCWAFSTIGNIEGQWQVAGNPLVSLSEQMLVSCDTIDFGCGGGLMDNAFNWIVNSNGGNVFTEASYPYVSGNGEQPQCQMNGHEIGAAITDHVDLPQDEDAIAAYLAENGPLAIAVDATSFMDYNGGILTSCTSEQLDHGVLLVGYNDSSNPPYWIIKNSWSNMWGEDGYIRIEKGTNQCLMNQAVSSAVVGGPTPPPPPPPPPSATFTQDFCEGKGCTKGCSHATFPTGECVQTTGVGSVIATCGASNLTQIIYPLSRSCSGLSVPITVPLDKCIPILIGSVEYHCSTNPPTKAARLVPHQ

For the compound `Cc1ccc(C(=O)c2oc3ccc4c(C)cc(=O)oc4c3c2C)cc1`, the inhibition in assay [1] is 77.1%; in assay [2], 11%; in assay [3] it was 69%; in assay [4], 53.6%; in assay [5], 12%; in [6], 8%. Also, the inhibition in assay [8] stood at 3%; in [9], 60.4%. Moreover, the IC50 (with Trypanosoma cruzi; in assay [7]; in assay [10]) was 32 µM each time.
